Test results reported in ChEMBL document CHEMBL1135021, “Biotinylated lithocholic acids for affinity chromatography of mammalian DNA polymerases alpha and beta” (Bioorg Med Chem Lett, 2002).

Tests used:
[1] = test system: C[C@H](CCC(=O)O)[C@H]1CC[C@H]2[C@@H]3CCC4C[C@@H](O)CC[C@]4(C)[C@H]3CC[C@]12C; conditions: 10 uM
[2] = test system: C[C@H](CCC(=O)O)[C@H]1CC[C@H]2[C@@H]3CCC4C[C@@H](OC(=O)CCNC(=O)CCCCCNC(=O)CCCCCNC(=O)CCCCC5SCC6NC(=O)NC65)CC[C@]4(C)[C@H]3CC[C@]12C; experiment: Compound was evaluated for relative maximum velocity (Vmax) at a concentration of 10 uM on rat DNA polymerase beta as a function of template primer dose
Outline: (§1)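 Rat DNA pol β (0.05 units) was used. Compound was dissolved in DMSO, sonicated 30 s, and preincubated with enzyme for 10 min at 0 °C in 50 mM Tris–HCl (pH 7.5), 1 mM dithiothreitol, 50% glycerol and 0.1 mM EDTA. It was then added to the standard reaction. Template-primer poly(dA)/oligo(dT)12–18 (2/1) or dTTP substrate was varied. Km and Vmax came from double reciprocal plots.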

[3] = test system: C[C@H](CCC(=O)O)[C@H]1CC[C@H]2[C@@H]3CCC4C[C@@H](OC(=O)CCNC(=O)CCCCCNC(=O)CCCCCNC(=O)CCCCC5SCC6NC(=O)NC65)CC[C@]4(C)[C@H]3CC[C@]12C; experiment: Michaelis constant at a concentration of 10 uM on rat DNA polymerase beta as a function of nucleotide substrate concentration
Outline: (§2)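 Kinetic runs used calf thymus pol α or rat pol β (0.05 units each) preincubated with compound at 0 °C for 10 min in Tris–HCl pH 7.5/DTT/glycerol/EDTA buffer. Either poly(dA)/oligo(dT)12–18 (2/1) template-primer or dTTP substrate was varied. Km and Vmax came from double reciprocal plots, Ki from Dixon plots.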

[4] = test system: C[C@H](CCC(=O)O)[C@H]1CC[C@H]2[C@@H]3CCC4C[C@@H](OC(=O)CCNC(=O)CCCCCNC(=O)CCCCCNC(=O)CCCCC5SCC6NC(=O)NC65)CC[C@]4(C)[C@H]3CC[C@]12C; experiment: Michaelis constant at a concentration of 0 uM on rat DNA polymerase beta as a function of nucleotide substrate concentration
Outline: as §1

[5] = test system: C[C@H](CCC(=O)O)[C@H]1CC[C@H]2[C@@H]3CCC4C[C@@H](OC(=O)CCNC(=O)CCCCCNC(=O)CCCCCNC(=O)CCCCC5SCC6NC(=O)NC65)CC[C@]4(C)[C@H]3CC[C@]12C; experiment: Compound was evaluated for relative maximum velocity (Vmax)at a concentration of 10 uM on rat DNA polymerase beta as a function of nucleotide substrate concentration
Outline: as §1

[6] = test system: C[C@H](CCC(=O)O)[C@H]1CC[C@H]2[C@@H]3CCC4C[C@@H](O)CC[C@]4(C)[C@H]3CC[C@]12C; conditions: 5 uM
[7] = test system: C[C@H](CCC(=O)O)[C@H]1CC[C@H]2[C@@H]3CCC4C[C@@H](O)CC[C@]4(C)[C@H]3CC[C@]12C; conditions: 10 uM; remark: listed apart in the source
[8] = test system: C[C@H](CCC(=O)O)[C@H]1CC[C@H]2[C@@H]3CCC4C[C@@H](O)CC[C@]4(C)[C@H]3CC[C@]12C; conditions: 0 uM
[9] = test system: C[C@H](CCC(=O)O)[C@H]1CC[C@H]2[C@@H]3CCC4C[C@@H](OC(=O)CCNC(=O)CCCCCNC(=O)CCCCCNC(=O)CCCCC5SCC6NC(=O)NC65)CC[C@]4(C)[C@H]3CC[C@]12C; experiment: Michaelis constant at a concentration of 10 uM on rat DNA polymerase beta as a function of template primer dose
Outline: as §2

[10] = test system: C[C@H](CCC(=O)O)[C@H]1CC[C@H]2[C@@H]3CCC4C[C@@H](O)CC[C@]4(C)[C@H]3CC[C@]12C; conditions: 5 uM; remark: listed apart in the source
[11] = test system: C[C@H](CCC(=O)O)[C@H]1CC[C@H]2[C@@H]3CCC4C[C@@H](OC(=O)CCNC(=O)CCCCCNC(=O)CCCCCNC(=O)CCCCC5SCC6NC(=O)NC65)CC[C@]4(C)[C@H]3CC[C@]12C; experiment: Michaelis constant at a concentration of 20 uMon rat DNA polymerase beta as a function of nucleotide substrate concentration; conditions: 20 uM
Outline: as §2

[12] = test system: C[C@H](CCC(=O)O)[C@H]1CC[C@H]2[C@@H]3CCC4C[C@@H](O)CC[C@]4(C)[C@H]3CC[C@]12C; conditions: 5 uM; remark: listed apart in the source
[13] = test system: C[C@H](CCC(=O)O)[C@H]1CC[C@H]2[C@@H]3CCC4C[C@@H](OC(=O)CCNC(=O)CCCCCNC(=O)CCCCCNC(=O)CCCCC5SCC6NC(=O)NC65)CC[C@]4(C)[C@H]3CC[C@]12C; experiment: Michaelis constant at a concentration of 20 uM on rat DNA polymerase beta as a function of template primer dose
Outline: as §2

[14] = test system: C[C@H](CCC(=O)O)[C@H]1CC[C@H]2[C@@H]3CCC4C[C@@H](OC(=O)CCNC(=O)CCCCCNC(=O)CCCCCNC(=O)CCCCC5SCC6NC(=O)NC65)CC[C@]4(C)[C@H]3CC[C@]12C; experiment: Michaelis constant at a concentration of 0 uM on rat DNA polymerase beta as a function of template primer dose
Outline: as §2

[15] = test system: C[C@H](CCC(=O)O)[C@H]1CC[C@H]2[C@@H]3CCC4C[C@@H](O)CC[C@]4(C)[C@H]3CC[C@]12C; conditions: 5 uM; remark: listed apart in the source
Nucleic Acid [16] = experiment: Compound was evaluated for Michaelis constant at a concentration of 0 uM on calf DNA polymerase alpha as a function of DNA template primer dose; assay type: nucleic-acid assay; conditions: Bos taurus
Outline: as §2

Nucleic Acid [17] = experiment: Compound was evaluated for relative maximum velocity (Vmax) at a concentration of 0 uM on calf DNA polymerase alpha as a function of nucleotide substrate concentration; assay type: nucleic-acid assay; conditions: Bos taurus
Outline: as §2

Nucleic Acid [18] = experiment: Compound was evaluated for relative maximum velocity (Vmax) at a concentration of 10 uM on calf DNA polymerase alpha as a function of template primer dose; assay type: nucleic-acid assay; conditions: Bos taurus
Outline: as §2

Nucleic Acid [19] = experiment: Compound was evaluated for relative maximum velocity (Vmax) at a concentration of 5 uM on calf DNA polymerase alpha as a function of template primer dose; assay type: nucleic-acid assay; conditions: Bos taurus
Outline: as §2

Nucleic Acid [20] = experiment: Compound was evaluated for relative maximum velocity (Vmax) at a concentration of 10 uM on calf DNA polymerase alpha as a function of nucleotide substrate concentration; assay type: nucleic-acid assay; conditions: Bos taurus
Outline: as §2

Nucleic Acid [21] = experiment: Michaelis constant at a concentration of 5 uM on calf DNA polymerase alpha as a function of nucleotide substrate concentration; assay type: nucleic-acid assay; conditions: Bos taurus
Outline: as §2

Nucleic Acid [22] = experiment: Compound was evaluated for relative maximum velocity (Vmax) at a concentration of 0 uM on calf DNA polymerase alpha as a function of DNA template primer dose; assay type: nucleic-acid assay; conditions: Bos taurus
Outline: as §2

Nucleic Acid [23] = experiment: Compound was evaluated for relative maximum velocity (Vmax) at a concentration of 5 uM on calf DNA polymerase alpha as a function of nucleotide substrate concentration; assay type: nucleic-acid assay; conditions: Bos taurus
Outline: as §2

Nucleic Acid [24] = conditions: Bos taurus; 50 uM
Nucleic Acid [25] = conditions: Bos taurus; 25 uM
Nucleic Acid [26] = conditions: Bos taurus; 25 uM; remark: listed apart in the source
Nucleic Acid [27] = conditions: Bos taurus; 25 uM; remark: listed apart in the source
Nucleic Acid [28] = conditions: Bos taurus; 50 uM; remark: listed apart in the source
Nucleic Acid [29] = conditions: Bos taurus; 25 uM; remark: listed apart in the source

Compound: DNA polymerase beta (Rattus norvegicus) (from UniProt P06766)
- Km [1]: 18.3 µM
- Vmax [2]: 111 pMl hr-1
- Km [3]: 6.67 µM
- Km [4]: 3.05 µM
- Vmax [5]: 62.5 pMl hr-1
- Vmax [6]: 111 pMl hr-1
- Km [7]: 7.86 µM
- Km [8]: 3.05 µM
- Km [9]: 9.98 µM
- Km [10]: 9.41 µM
- Km [11]: 9.49 µM
- Km [12]: 6.28 µM
- Km [13]: 21.7 µM
- Km [14]: 6.47 µM
- Vmax [15]: 62.5 pMl hr-1

Compound: C[C@H](CCC(=O)O)[C@H]1CC[C@H]2[C@@H]3CCC4C[C@@H](OC(=O)CCNC(=O)CCCCCNC(=O)CCCCCNC(=O)CCCCC5SCC6NC(=O)NC65)CC[C@]4(C)[C@H]3CC[C@]12C (stereo partly specified)
- Km (Nucleic Acid [16]): 13 µM
- Vmax (Nucleic Acid [17]): 29.2 pM/h
- Vmax (Nucleic Acid [18]): 21.3 pM/h
- Vmax (Nucleic Acid [19]): 33.5 pM/h
- Vmax (Nucleic Acid [20]): 17.8 pM/h
- Km (Nucleic Acid [21]): 1.65 µM
- Vmax (Nucleic Acid [22]): 55.6 pM/h
- Vmax (Nucleic Acid [23]): 24.3 pM/h

Compound: C[C@H](CCC(=O)O)[C@H]1CC[C@H]2[C@@H]3CCC4C[C@@H](O)CC[C@]4(C)[C@H]3CC[C@]12C (stereo partly specified)
- Vmax (Nucleic Acid [24]): 14.8 pM/h
- Km (Nucleic Acid [25]): 1.65 µM
- Vmax (Nucleic Acid [17]): 29.2 pM/h
- Vmax (Nucleic Acid [26]): 24.9 pM/h
- Vmax (Nucleic Acid [27]): 31.3 pM/h
- Vmax (Nucleic Acid [22]): 55.6 pM/h
- Vmax (Nucleic Acid [28]): 17.7 pM/h
- Km (Nucleic Acid [29]): 13 µM
